ChEMBL document CHEMBL1144703, “Identification of novel ligands for the RNA pseudoknot that regulate -1 ribosomal frameshifting” (Bioorg Med Chem, 2008)
Active and inactive are the calls of the source. The rule behind the calls is not given here.

How the values were obtained:
[1] = Activity at synthetic biotin-RNA pseudoknot assessed as increase in -1 ribosomal frameshifting efficiency at 250 uM by dual luciferase assay
How it was run: (§1)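 Biotin-pseudoknot template ligated into dual luciferase vector (XhoI/SpeI). Coupled transcription/translation in rabbit reticulocyte lysate with compounds at 250 μM in DMSO; DMSO control. Frameshift efficiency from SDS–PAGE band quantification (100 vs 40 kDa, PhosphorImager) or dual luciferase firefly/Renilla ratio, 10 s reads; fold change = efficiency with compound / without; triplicate runs.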

HEK293 = test: Activity at synthetic biotin-RNA pseudoknot assessed as increase in -1 ribosomal frameshifting efficiency in human HEK293 cells at 250 uM by transcription/translation-coupled assay; assay type: cell-based
How it was run: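 HEK 293 in DMEM, 10% FBS, 1% pen-strep, seeded to 40% confluence, transfected with biotin-pseudoknot dual luciferase construct (50 ng DNA, JetPEI) for 18 h, then compound in DMSO added for a further 18 h. Passive lysis 30 min at room temperature, protein normalised by Bradford (50 μg), firefly/Renilla luciferase ratio read.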

[2] = Activity at synthetic biotin-RNA pseudoknot assessed as increase in -1 ribosomal frameshifting efficiency at 250 uM by rabbit reticulocyte based transcription/translation-coupled assay; how it was run: as §1
[3] = system: Pea enation mosaic virus-1; test: Activity at PEMV RNA pseudoknot assessed as increase in -1 ribosomal frameshifting efficiency at 250 uM by SDS-PAGE based transcription/translation-coupled assay
How it was run: (§2)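 Template carries PEMV pseudoknot in place of biotin-pseudoknot in dual luciferase vector. In vitro TNT-coupled transcription/translation in rabbit reticulocyte lysate, compounds in DMSO (DMSO control). Read-out by SDS–PAGE autoradiography, frameshift (100 kDa) vs non-frameshift (40 kDa) products quantified by PhosphorImager, or by dual luciferase (firefly then Renilla, 10 s each, ratio); luciferase values mean of triplicates.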

[4] = system: Pea enation mosaic virus-1; test: Activity at PEMV RNA pseudoknot assessed as increase in -1 ribosomal frameshifting efficiency at 250 uM by dual luciferase based transcription/translation-coupled assay; how it was run: as §2
[5] = Activity at synthetic biotin-RNA pseudoknot assessed as increase in -1 ribosomal frameshifting efficiency by rabbit reticulocyte based transcription/translation-coupled assay
How it was run: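 Concentration series 25 nM to 250 μM in rabbit reticulocyte TNT-coupled assay with biotin-pseudoknot template; biotin at 250 μM as comparator. Frameshifting % from SDS–PAGE autoradiogram, frameshift (100 kDa) vs non-frameshift (40 kDa) protein.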

Activity [1] | SMILES | other results
Active | COC(=O)c1cc(NC(=O)NCCSCc2ccccc2)cc(C(=O)OC)c1 | 
Active | CCOC(=O)c1cccc(NC(=O)N2CCCN2C(=O)c2cccnc2SCCCC#N)c1 | 
Active | CCOC(=O)C(CSCc1ccccc1)NC(=O)Nc1ccc(SC)cc1 (stereo unspecified) | 
18.1% | COC(=O)C(CCCCNC(=O)Nc1cc(F)ccc1F)NS(=O)(=O)c1ccc(C)cc1 (stereo unspecified) | Activity (HEK293): 8.05%; Activity [2]: 13.7%; Activity [3]: 7.6%; Activity [4]: inactive; Activity [5]: Dose-dependent effect
Active | CSc1ccccc1NC(=O)NCC(=O)OCc1ccccc1 | 
Active | CCOC(=O)N1CCN(C(=O)Nc2ccccc2SC)CC1 | 
